Data on four compounds can be found in ChEMBL document CHEMBL4014306, “Pyrazolopyrimidines as Potent Stimulators for Transient Receptor Potential Canonical 3/6/7 Channels” (J Med Chem, 2017).

Calls of active or inactive are those of the source. The rule behind the calls is not given here.

In general, EC50 refers to the midpoint of the concentration-response curve.

Common to all, as to format: cell-based
Assay [1] deals with T1, Short transient receptor potential channel 4 (Mus musculus, UniProt Q9QUQ5).
T1 sequence (Q9QUQ5 whole entry): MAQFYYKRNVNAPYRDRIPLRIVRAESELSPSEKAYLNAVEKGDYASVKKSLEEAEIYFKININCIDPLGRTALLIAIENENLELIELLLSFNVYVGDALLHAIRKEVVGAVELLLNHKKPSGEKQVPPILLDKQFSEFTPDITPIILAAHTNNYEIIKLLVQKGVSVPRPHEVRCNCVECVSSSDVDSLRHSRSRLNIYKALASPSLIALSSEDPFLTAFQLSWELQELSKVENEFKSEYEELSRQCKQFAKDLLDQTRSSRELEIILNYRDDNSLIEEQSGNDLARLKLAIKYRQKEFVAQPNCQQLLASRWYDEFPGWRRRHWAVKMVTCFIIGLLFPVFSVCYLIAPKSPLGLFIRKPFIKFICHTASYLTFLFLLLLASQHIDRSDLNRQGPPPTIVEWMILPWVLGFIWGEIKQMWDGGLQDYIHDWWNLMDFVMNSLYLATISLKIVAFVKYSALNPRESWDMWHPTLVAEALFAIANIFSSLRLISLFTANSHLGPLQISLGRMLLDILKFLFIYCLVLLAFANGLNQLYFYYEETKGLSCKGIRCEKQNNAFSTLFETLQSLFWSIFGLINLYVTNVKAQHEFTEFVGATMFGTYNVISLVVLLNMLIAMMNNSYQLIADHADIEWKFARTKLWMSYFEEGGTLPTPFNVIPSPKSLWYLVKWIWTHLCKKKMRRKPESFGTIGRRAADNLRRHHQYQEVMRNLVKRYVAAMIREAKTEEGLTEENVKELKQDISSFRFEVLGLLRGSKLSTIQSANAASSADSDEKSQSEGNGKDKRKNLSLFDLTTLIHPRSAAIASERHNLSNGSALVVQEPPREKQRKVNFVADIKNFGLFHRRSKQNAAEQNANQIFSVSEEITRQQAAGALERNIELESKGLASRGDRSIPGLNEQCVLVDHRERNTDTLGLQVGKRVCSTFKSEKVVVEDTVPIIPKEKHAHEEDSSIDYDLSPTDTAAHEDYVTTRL
The assay can be described thus: Antagonist activity at mouse TRPC4beta expressed in HEK293 cells co-expressing MOR decrease in DAMGO-evoked intracellular calcium level by Fluo-8-AM dye-based fluorescence assay. Put shortly:
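MOR/TRPC4β HEK293 cells loaded with Ca2+ dye. Compound given before 1 μM DAMGO. IC50 estimated from one experiment in triplicate.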
A general note: Calcium flux is commonly read through the fluorescence of an indicator in the cells.

In assay [2] the target is T2, Short transient receptor potential channel 3 (Homo sapiens, UniProt Q13507).
T2 sequence (Q13507 whole entry): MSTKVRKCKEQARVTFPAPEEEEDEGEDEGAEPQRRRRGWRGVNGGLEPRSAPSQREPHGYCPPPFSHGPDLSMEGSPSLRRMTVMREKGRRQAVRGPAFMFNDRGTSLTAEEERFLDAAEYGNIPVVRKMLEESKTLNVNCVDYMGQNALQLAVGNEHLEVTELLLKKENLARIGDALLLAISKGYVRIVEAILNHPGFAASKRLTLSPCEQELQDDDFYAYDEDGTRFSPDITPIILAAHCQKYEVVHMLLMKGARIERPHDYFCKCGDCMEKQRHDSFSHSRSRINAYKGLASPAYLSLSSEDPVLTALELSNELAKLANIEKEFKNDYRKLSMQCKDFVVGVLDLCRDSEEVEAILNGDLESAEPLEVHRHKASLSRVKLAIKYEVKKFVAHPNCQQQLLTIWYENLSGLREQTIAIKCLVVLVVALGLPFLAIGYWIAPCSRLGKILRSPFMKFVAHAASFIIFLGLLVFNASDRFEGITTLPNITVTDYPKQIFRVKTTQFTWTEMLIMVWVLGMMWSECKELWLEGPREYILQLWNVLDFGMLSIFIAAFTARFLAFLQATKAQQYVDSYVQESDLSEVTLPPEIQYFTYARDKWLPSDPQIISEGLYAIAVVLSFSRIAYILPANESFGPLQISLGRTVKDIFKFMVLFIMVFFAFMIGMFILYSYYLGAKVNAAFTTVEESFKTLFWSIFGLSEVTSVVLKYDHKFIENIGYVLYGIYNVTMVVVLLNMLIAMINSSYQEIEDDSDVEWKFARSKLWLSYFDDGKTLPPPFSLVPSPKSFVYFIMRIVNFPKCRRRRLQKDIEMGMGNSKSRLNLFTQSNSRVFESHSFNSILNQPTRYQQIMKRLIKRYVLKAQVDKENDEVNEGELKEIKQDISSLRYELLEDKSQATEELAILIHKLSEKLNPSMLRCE
Description: Agonist activity at human TRPC3 expressed in HEK293 cells assessed as induction of membrane depolarization measured for 2.5 mins in presence of 0.5 mM Ca2+ by FLIPR membrane potential dye-based fluorescence assay. The gist of the method: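 HEK293 cells stably expressing human TRPC3, run on a FlexStation at 32 °C. Loaded with FMP dye, or Fluo-type Ca2+ dye with 2 mM probenecid. Extracellular NaCl/HEPES saline, pH 7.4, with 2 mM Ca2+ (standard) or 0.5 mM Ca2+. Read as F/F0. In 0.5 mM Ca2+, FMP EC50 from a Hill fit, n = 6.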

The target of assay [3] is T3, Short transient receptor potential channel 4 (Mus musculus) (UniProt Q9QUQ5).
T3 sequence (whole entry): T1 sequence (Q9QUQ5 whole entry)
Description: Agonist activity at mouse TRPC4beta expressed in HEK293 cells co-expressing MOR assessed as increase in intracellular calcium level at 33 uM measured for 2.5 mins by Fluo-8-AM dye-based fluorescence assay.

In the case of `CCOC(=O)N1CCC(c2cc(O)n3nc(C)c(-c4ccc(F)cc4)c3n2)CC1`, in assay [1], the IC50 result is recorded as “Not Active”. In assay [2], the EC50 was found to be 0.45 µM. The outcome in assay [3] was inactive.

For `Cc1nn2c(O)cc(C3CCN(C(=O)OCc4ccccc4)CC3)nc2c1-c1ccc(Cl)cc1`, in assay [1], the IC50 entry is given as “Not Active”. Moreover, the concentration for a half-maximal effect (EC50) in assay [2] was determined as 0.138 µM. In assay [3], the outcome was inactive.

Take `Cc1nn2c(O)cc(C3CCN(C(=O)OCc4ccccc4)CC3)nc2c1-c1ccc(F)cc1`: the IC50 entry in assay [1] is on record as “Not Active”. In assay [2], the EC50 came to 0.236 µM. The result in assay [3] was inactive.

`CCOC(=O)N1CCC(c2cc(O)n3nc(C)c(-c4ccc(C(F)(F)F)cc4)c3n2)CC1`: the IC50 result in assay [1] was “Not Active”. In assay [3], the result was inactive.
